pIC50, pKi: −log10 of the molar value. In brackets after ≈: the same amount, converted by molar mass. Peptide text beside a SMILES is read from it.
What was measured:
Substance-K receptor [1] = target: T1, Substance-K receptor (Homo sapiens, UniProt P21452); assay: Tested for binding affinity against human NK-2 receptor
T1 sequence (P21452 whole entry): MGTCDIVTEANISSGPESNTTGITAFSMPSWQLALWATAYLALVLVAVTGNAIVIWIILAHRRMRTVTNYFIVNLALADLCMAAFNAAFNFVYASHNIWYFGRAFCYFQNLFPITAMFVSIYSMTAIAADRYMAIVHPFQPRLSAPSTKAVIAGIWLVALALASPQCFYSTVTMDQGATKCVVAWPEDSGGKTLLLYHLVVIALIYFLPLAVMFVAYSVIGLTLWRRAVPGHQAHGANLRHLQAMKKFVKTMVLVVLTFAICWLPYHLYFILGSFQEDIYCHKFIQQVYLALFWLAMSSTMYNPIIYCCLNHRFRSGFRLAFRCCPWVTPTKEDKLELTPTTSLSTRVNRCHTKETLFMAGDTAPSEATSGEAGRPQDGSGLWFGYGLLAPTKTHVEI

Rattus norvegicus [2] = organism: Rattus norvegicus; assay: Tested for its ability to promote degranulation of rat peritoneal mast cells; type: functional, cell-based
Summary of the method: (§1)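 Peritoneal mast cells lavaged from male Sprague-Dawley rats (350-400 g), buffer pH 6.8, 2 × 10^4 cells/mL, preincubated 10 min at 37 °C, then exposed to compound (10^-7 to 10^-4 M, in water or DMSO) 10 min at 37 °C; iced, centrifuged; histamine in supernatant and pellet measured fluorimetrically with o-phthalaldehyde, as % of total.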

Substance-P receptor [3] = target: Substance-P receptor (Rattus norvegicus, UniProt P14600); assay: Tested for binding affinity against rat NK-1 receptor
Substance-P receptor (Rattus norvegicus, UniProt P14600), sequence (P14600 whole entry): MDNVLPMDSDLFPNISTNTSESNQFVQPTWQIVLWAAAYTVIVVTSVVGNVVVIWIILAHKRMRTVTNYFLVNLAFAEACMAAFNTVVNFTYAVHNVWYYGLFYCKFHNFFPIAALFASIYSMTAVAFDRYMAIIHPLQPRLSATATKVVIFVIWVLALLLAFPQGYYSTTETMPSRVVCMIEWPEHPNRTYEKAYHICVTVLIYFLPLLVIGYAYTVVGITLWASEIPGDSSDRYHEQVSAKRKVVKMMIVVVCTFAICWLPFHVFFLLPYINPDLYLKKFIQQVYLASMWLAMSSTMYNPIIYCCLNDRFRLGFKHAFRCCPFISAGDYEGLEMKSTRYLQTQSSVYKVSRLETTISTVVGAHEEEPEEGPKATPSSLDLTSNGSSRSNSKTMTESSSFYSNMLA

Mus musculus [4] = assay: Tested for antinociceptive activity against mouse hotplate test for 10 min after intravenous injection at 0.5 […] (P*<0.05); type: functional
Mus musculus [5] = assay: Tested for antinociceptive activity against mouse hotplate test for 60 min after oral administration of 40 mg/kg (P*<0.05); type: functional
Summary of the method: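 Male CD1 mice (25-30 g) on a 55 ± 0.2 °C plate; forepaw-licking latency measured 60 min after oral 40 mg/kg given in water (soluble) or 0.2% hydroxypropylcellulose (insoluble); % increase of reaction time versus vehicle controls; groups of 12 animals; Dunnett t-test.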

Substance-K receptor [6] = target: T2, Substance-K receptor (Rattus norvegicus, UniProt P16610); assay: Tested for binding affinity against rat NK-2 receptor
T2 sequence (P16610 whole entry): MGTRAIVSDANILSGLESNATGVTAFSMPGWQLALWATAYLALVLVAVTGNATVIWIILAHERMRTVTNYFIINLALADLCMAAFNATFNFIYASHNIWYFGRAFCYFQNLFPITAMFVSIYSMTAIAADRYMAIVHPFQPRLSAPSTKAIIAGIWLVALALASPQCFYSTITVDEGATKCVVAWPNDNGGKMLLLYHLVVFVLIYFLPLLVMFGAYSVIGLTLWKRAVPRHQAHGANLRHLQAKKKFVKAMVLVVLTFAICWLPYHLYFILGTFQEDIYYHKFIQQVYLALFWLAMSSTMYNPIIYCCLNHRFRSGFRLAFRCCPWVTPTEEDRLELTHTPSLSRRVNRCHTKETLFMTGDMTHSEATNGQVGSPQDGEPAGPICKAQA

[7] = Solubility was evaluated; type: physicochemical
Substance-K receptor [8] = target: T3, Substance-K receptor (Oryctolagus cuniculus, UniProt P79218); assay: Tested for antagonist activity against NK-2 receptor in rabbit pulmonary artery by using Neurokinin A as agonist; type: functional; details: read-out: pA2 (converted)
T3 sequence (P79218 whole entry): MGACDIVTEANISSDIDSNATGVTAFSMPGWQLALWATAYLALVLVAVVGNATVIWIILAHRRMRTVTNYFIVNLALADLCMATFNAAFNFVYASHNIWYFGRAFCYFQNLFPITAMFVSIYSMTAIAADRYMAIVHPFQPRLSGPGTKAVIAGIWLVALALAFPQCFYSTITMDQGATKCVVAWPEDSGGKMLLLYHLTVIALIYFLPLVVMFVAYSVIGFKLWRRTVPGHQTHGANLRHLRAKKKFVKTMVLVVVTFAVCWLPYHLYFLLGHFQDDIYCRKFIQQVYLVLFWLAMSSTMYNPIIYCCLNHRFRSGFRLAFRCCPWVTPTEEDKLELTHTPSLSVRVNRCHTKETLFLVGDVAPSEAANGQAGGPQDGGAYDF
Summary of the method: (§2)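 Isolated-organ contractile bioassays: SP on rabbit vena cava (NK-1), neurokinin A on rabbit pulmonary artery (NK-2), neurokinin B on rat portal vein (NK-3); antagonist apparent affinity expressed as pA2 by Schild plot.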

[9] = target: Substance-P receptor (Oryctolagus cuniculus); assay: Tested for antagonist activity against NK1 receptor in rabbit vena cava by using substance P (SP) as agonist; details: read-out: pA2 (converted)
Neuromedin-K receptor = target: T4, Neuromedin-K receptor (Rattus norvegicus, UniProt P16177); assay: Tested for antagonist activity against NK-3 receptor in rat portal vein by using Neurokinin B as agonist; type: functional; details: read-out: pA2 (converted); summary of the method: as §2
T4 sequence (P16177 whole entry): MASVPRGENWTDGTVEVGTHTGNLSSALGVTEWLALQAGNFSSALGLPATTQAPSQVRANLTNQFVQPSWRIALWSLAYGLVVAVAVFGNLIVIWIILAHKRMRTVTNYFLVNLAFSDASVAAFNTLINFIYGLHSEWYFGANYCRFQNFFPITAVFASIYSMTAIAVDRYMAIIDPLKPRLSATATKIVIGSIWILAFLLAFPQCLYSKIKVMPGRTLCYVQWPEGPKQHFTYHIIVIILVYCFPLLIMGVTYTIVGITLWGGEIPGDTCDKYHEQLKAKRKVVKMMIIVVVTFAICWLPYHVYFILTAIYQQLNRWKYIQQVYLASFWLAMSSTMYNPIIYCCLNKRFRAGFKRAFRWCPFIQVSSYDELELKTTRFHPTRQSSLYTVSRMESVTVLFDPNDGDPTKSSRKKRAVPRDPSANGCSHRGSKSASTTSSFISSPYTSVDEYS

Substance-P receptor [10] = target: Substance-P receptor (Homo sapiens, UniProt P25103); assay: Tested for binding affinity against human NK-1 receptor
Substance-P receptor (Homo sapiens, UniProt P25103), sequence (P25103 whole entry): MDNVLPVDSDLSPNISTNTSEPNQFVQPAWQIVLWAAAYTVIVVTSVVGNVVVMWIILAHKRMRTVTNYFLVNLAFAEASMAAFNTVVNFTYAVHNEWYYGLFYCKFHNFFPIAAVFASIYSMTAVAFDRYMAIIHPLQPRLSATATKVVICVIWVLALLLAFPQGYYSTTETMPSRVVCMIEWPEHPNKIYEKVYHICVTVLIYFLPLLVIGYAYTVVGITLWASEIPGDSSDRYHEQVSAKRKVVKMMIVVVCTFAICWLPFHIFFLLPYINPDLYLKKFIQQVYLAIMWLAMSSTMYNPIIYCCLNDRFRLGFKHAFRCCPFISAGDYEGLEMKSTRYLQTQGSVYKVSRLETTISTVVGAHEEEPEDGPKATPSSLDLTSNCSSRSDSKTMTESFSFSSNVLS

Substance-K receptor [11] = target: T1, Substance-K receptor; assay: Tested for binding affinity against human NK-2 receptor transfected on CHO cells using [125I]-His] NKA as radioligand; type: cell-based
Rattus norvegicus [12] = organism: Rattus norvegicus; assay: Tested for its ability to promote degranulation of rat peritoneal mast cells at 0.1 mM or lower; No degranulation; type: functional, cell-based; summary of the method: as §1
Substance-K receptor [13] = target: T2, Substance-K receptor; assay: Tested for binding affinity against rat NK-2 receptor transfected on CHO cells using [125I]-His] NKA as radioligand; type: cell-based
[14] = (§3) Binding affinity by displacement of tritiated substance P from its binding sites on membrane preparations from mouse brain; type: tissue-based
[15] = (§4) Binding affinity by displacement of tritiated substance P from its binding sites on membrane preparations from rat brain; type: tissue-based
Rattus norvegicus [16] = organism: Rattus norvegicus; assay: as §4
Mus musculus [17] = organism: Mus musculus; assay: as §3
Mus musculus [18] = assay: Tested for antinociceptive activity against mouse hotplate test for 10 min after intravenous injection at 0.5 […] (P*<0.01); type: functional

Structure (SMILES): CN(Cc1ccccc1)C(=O)[C@H](Cc1ccccc1)NC(=O)[C@@H](Cc1cn(C(=O)OCCCCCCN)c2ccccc12)NC(=O)C[C@@H]1NC(=O)[C@@H]2C3CCC(CC3)N2C1=O
- pIC50 (Substance-K receptor [1]): 7.34
- pIC50 (Rattus norvegicus [2]): 4.89
- pIC50 (Substance-P receptor [3]): 5.50
- Increase (Mus musculus [4]): 40%
- Increase (Mus musculus [5]): 62%
- pIC50 (Substance-K receptor [6]): 6.61
- solubility [7]: 40000 µg/mL (≈ 48100 µM)
- Kb (Substance-K receptor [8]): 10000 nM
- Kb [9]: 39.8 nM
- Kb (Neuromedin-K receptor): 10000 nM
- pIC50 (Substance-P receptor [10]): 7.47

Structure (SMILES): CN(Cc1ccccc1)C(=O)[C@H](Cc1ccccc1)NC(=O)[C@@H](Cc1cn(C=O)c2ccccc12)NC(=O)C[C@@H]1NC(=O)[C@@H]2C3CCC(CC3)N2C1=O
- pIC50 (Substance-K receptor [11]): 7.77
- IC50 (Rattus norvegicus [12]): Not Active
- Increase (Mus musculus [4]): 51%
- Increase (Mus musculus [5]): 33%
- solubility [7]: < 10 µg/mL
- Kb (Substance-K receptor [8]): 12600 nM
- pIC50 (Substance-K receptor [13]): 6.85
- Kb (Neuromedin-K receptor): 12600 nM

Structure (SMILES): CSCC[C@@H](NC(=O)[C@H](CC(C)C)NC(=O)CNC(=O)[C@H](Cc1ccccc1)NC(=O)[C@H](Cc1ccccc1)NC(=O)[C@H](CCC(N)=O)NC(=O)[C@H](CCC(N)=O)NC(=O)[C@@H]1CCCN1)C(N)=O
- pKi [14]: 6.12
- pKi [15]: 6.12

Structure (SMILES): CN(Cc1ccccc1)C(=O)[C@H](Cc1ccccc1)NC(=O)[C@@H](Cc1cn(C(=O)CCCCCCN)c2ccccc12)NC(=O)C[C@@H]1NC(=O)[C@@H]2C3CCC(CC3)N2C1=O
- pIC50 (Substance-K receptor [1]): 7.35
- pIC50 (Rattus norvegicus [2]): 4.89
- Increase (Mus musculus [4]): 54%
- Increase (Mus musculus [5]): 62%
- pIC50 (Substance-K receptor [6]): 6.73
- solubility [7]: 43000 µg/mL (≈ 52700 µM)
- Kb (Substance-K receptor [8]): 20000 nM
- Kb (Neuromedin-K receptor): 2000 nM

Structure (SMILES): CC(=O)n1cc(C[C@@H](NC(=O)C[C@@H]2NC(=O)[C@@H]3C4CCC(CC4)N3C2=O)C(=O)N[C@@H](Cc2ccccc2)C(=O)N(C)Cc2ccccc2)c2ccccc21
- solubility [7]: < 10 µg/mL
- Kb (Substance-K receptor [8]): 126 nM
- Kb [9]: 50.1 nM
- Kb (Neuromedin-K receptor): 100 nM

Structure (SMILES): COC(=O)n1cc(C[C@@H](NC(=O)C[C@@H]2NC(=O)[C@@H]3C4CCC(CC4)N3C2=O)C(=O)N[C@@H](Cc2ccccc2)C(=O)N(C)Cc2ccccc2)c2ccccc21
- solubility [7]: < 10 µg/mL
- Kb (Substance-K receptor [8]): 15800 nM
- Kb [9]: 100 nM
- Kb (Neuromedin-K receptor): 158 nM

Structure (SMILES): CN(Cc1ccccc1)C(=O)[C@H](Cc1ccccc1)NC(=O)[C@@H](Cc1cn(C(=O)OC(C)(C)C)c2ccccc12)NC(=O)C[C@@H]1NC(=O)[C@@H]2C3CCC(CC3)N2C1=O
- solubility [7]: < 10 µg/mL
- Kb (Substance-K receptor [8]): 12600 nM
- Kb [9]: 126 nM
- Kb (Neuromedin-K receptor): 1260 nM

Structure (SMILES): CC(C)C[C@H](NC(=O)[C@H](CC(C)C)NC(=O)[C@@H](Cc1c[nH]c2ccccc12)NC(=O)[C@H](Cc1ccccc1)NC(=O)[C@@H](Cc1c[nH]c2ccccc12)NC(=O)[C@H](CCC(N)=O)NC(=O)[C@H](CCC(N)=O)NC(=O)[C@@H]1CCCN1C(=O)[C@H](CCCCN)NC(=O)[C@@H]1CCCN1C(=O)[C@H](N)CCCN=C(N)N)C(N)=O (HELM PEPTIDE1{[dR].P.K.P.Q.Q.[dW].F.[dW].L.L.[am]}$$$$V2.0)
- pKi (Rattus norvegicus [16]): 5.59
- pKi (Mus musculus [17]): 5.59
- Kb (Neuromedin-K receptor): 631 nM

Structure (SMILES): CCCCCCCC(=O)n1cc(C[C@@H](NC(=O)C[C@@H]2NC(=O)[C@@H]3C4CCC(CC4)N3C2=O)C(=O)N[C@@H](Cc2ccccc2)C(=O)N(C)Cc2ccccc2)c2ccccc21
- solubility [7]: < 10 µg/mL
- Kb (Substance-K receptor [8]): 15800 nM
- Kb [9]: 12600 nM
- Kb (Neuromedin-K receptor): 12600 nM

Structure (SMILES): CN(Cc1ccccc1)C(=O)[C@H](Cc1ccccc1)NC(=O)[C@@H](Cc1cn(C(=O)CCC(=O)O)c2ccccc12)NC(=O)C[C@@H]1NC(=O)[C@@H]2C3CCC(CC3)N2C1=O
- pIC50 (Substance-K receptor [1]): 6.89
- pIC50 (Substance-P receptor [3]): 4.84
- Increase (Mus musculus [4]): 42%
- Increase (Mus musculus [5]): 53%
- pIC50 (Substance-K receptor [6]): 6.41
- solubility [7]: 45000 µg/mL (≈ 57000 µM)
- Kb (Substance-K receptor [8]): 15800 nM
- Kb [9]: 126 nM
- Kb (Neuromedin-K receptor): 12600 nM
- pIC50 (Substance-P receptor [10]): 7.07

Structure (SMILES): CN(Cc1ccccc1)C(=O)[C@H](Cc1ccccc1)NC(=O)[C@@H](Cc1cn(C(=O)OCc2ccccc2)c2ccccc12)NC(=O)C[C@@H]1NC(=O)[C@@H]2C3CCC(CC3)N2C1=O
- solubility [7]: < 10 µg/mL
- Kb (Substance-K receptor [8]): 1260 nM
- Kb [9]: 158 nM
- Kb (Neuromedin-K receptor): 1580 nM

Structure (SMILES): CN(Cc1ccccc1)C(=O)[C@H](Cc1ccccc1)NC(=O)[C@@H](Cc1c[nH]c2ccccc12)NC(=O)C[C@@H]1NC(=O)[C@@H]2C3CCC(CC3)N2C1=O
- pIC50 (Substance-K receptor [11]): 7.19
- IC50 (Rattus norvegicus [12]): Not Active
- Increase (Mus musculus [5]): 74%
- solubility [7]: < 10 µg/mL
- Increase (Mus musculus [18]): 66%
- Kb (Substance-K receptor [8]): 2000 nM
- pIC50 (Substance-K receptor [13]): 7.19
- Kb (Neuromedin-K receptor): 1580 nM
